This is an account of results in ChEMBL document CHEMBL3232930, “One-pot, four-component synthesis of novel cytotoxic agents 1-(5-aryl-1,3,4-oxadiazol-2-yl)-1-(1H-pyrrol-2-yl)methanamines” (Eur J Med Chem, 2014).

Assay [1] relates to MCF7. In words: Cytotoxicity against human MCF7 cells assessed as reduction in cell viability after 24 hrs by MTT assay. To be noted: MCF7, 24 h. In kind it is functional, cell-based. The method in brief: (§1)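 15,000 exponential-phase cells per well were seeded and incubated 24 h, then exposed to a range of test concentrations. Medium alone served as the negative control and doxorubicin as the positive control. MTT (5 mg/mL stock) was added for a further 4 h, and the formazan was dissolved in DMSO. Percent inhibition versus control was calculated, and IC50 was taken from the dose–inhibition curve. Each experiment was run three times.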
A general note: Tetrazolium dyes change colour on reduction, which living cells bring about.

Assay [2] in a line: Cytotoxicity against human HT1080 cells assessed as reduction in cell viability after 24 hrs by MTT assay. The following applies: HT-1080, 24 h. In kind it is functional, cell-based. The method in brief: as §1
Another assay deals with A549. As to the kind of experiment: Cytotoxicity against human A549 cells assessed as reduction in cell viability after 24 hrs by MTT assay. In kind it is functional, cell-based. The following applies: A549, 24 h. The method in brief:
as §1

Another assay relates to HT-29. In words: Cytotoxicity against human HT-29 cells assessed as reduction in cell viability after 24 hrs by MTT assay. In kind it is functional, cell-based. To be noted: HT-29, 24 h. In short, it runs like this: as §1
Assay [3] concerns MCF7. As to the kind of experiment: Ratio of doxorubicin IC50 to compound IC50 for human MCF7 cells assessed as reduction in cell viability after 24 hrs by MTT assay. In kind it is functional.

Structures are written as SMILES.

For orientation: IC50 means the concentration needed to halve the response being measured. On to `c1ccc(CNC(c2ccc[nH]2)c2nnc(-c3ccccc3)o2)cc1` (stereo not drawn), for which the IC50 in the assay on MCF7 [1] was found to be 216 µM; in assay [2], 231 µM; in the assay with A549 it was 187 µM; with HT-29 it was 198 µM.
The like results for `Clc1cccc(-c2nnc(C(NCc3ccccc3)c3ccc[nH]3)o2)c1` (stereo not drawn) were, in that order, 56.7 µM, 41.1 µM, 62.2 µM and 48.3 µM.
The like results for `Clc1ccc(-c2nnc(C(NCc3ccccc3)c3ccc[nH]3)o2)cc1` (stereo not drawn) were, in that order, 46.2 µM, 41 µM, 73.8 µM and 54.5 µM.
For `Clc1ccc(-c2nnc(C(NCc3ccccc3)c3ccc[nH]3)o2)cc1Cl` (stereo not drawn), in that order: 13.9 µM, 15.2 µM, 25.5 µM and 41.7 µM.
For the compound `Fc1cc(-c2nnc(C(NCc3ccccc3)c3ccc[nH]3)o2)c(Cl)cc1Cl` (stereo not drawn), the IC50 turned out to be 21.7 µM in the assay on MCF7 [1], 25.6 µM in assay [2], 27.5 µM in the assay with A549 and 20 µM in the assay with HT-29.
The like results for `Brc1ccc(-c2nnc(C(NCc3ccccc3)c3ccc[nH]3)o2)cc1` (stereo not drawn) were, in that order, 96.6 µM, 70.6 µM, 87.2 µM and 58.3 µM.
The like results for `Cc1ccc(-c2nnc(C(NCc3ccccc3)c3ccc[nH]3)o2)cc1` (stereo not drawn) were, in that order, 1120 µM, 909 µM, 744 µM and 249 µM.
The like results for `Cc1cccc(-c2nnc(C(NCc3ccccc3)c3ccc[nH]3)o2)c1` (stereo not drawn) were, in that order, 480 µM, 311 µM, 430 µM and 202 µM.
Regarding `COc1ccc(-c2nnc(C(NCc3ccccc3)c3ccc[nH]3)o2)cc1` (stereo not drawn), the IC50 with MCF7 [1] was 460 µM; in assay [2] it was 170 µM; with A549, 326 µM; in the assay with HT-29, 344 µM.
For `COc1ccc(-c2nnc(C(NCc3ccccc3)c3ccc[nH]3)o2)c(OC)c1` (stereo not drawn), in that order: 471 µM, 418 µM, 296 µM and 392 µM.
The like results for `COc1ccccc1CNC(c1ccc[nH]1)c1nnc(-c2ccccc2)o1` (stereo not drawn) were, in that order, 441 µM, 278 µM, 362 µM and 392 µM.
For `COc1ccc(CNC(c2ccc[nH]2)c2nnc(-c3ccccc3)o2)cc1` (stereo not drawn), in that order: 142 µM, 175 µM, 278 µM and 286 µM.
As to `COc1ccc(CNC(c2ccc[nH]2)c2nnc(-c3cccc(Cl)c3)o2)cc1` (stereo not drawn), the IC50 in the assay with MCF7 [1] is 41.7 µM; in assay [2], 84.6 µM; with A549 it was 77.5 µM; with HT-29, 95.6 µM.
On to `Cc1ccc(CNC(c2ccc[nH]2)c2nnc(-c3ccc(Br)cc3)o2)cc1` (stereo not drawn), for which the IC50 amounted to 4.3 µM in the assay with MCF7 [1], 51.9 µM in assay [2], 53.9 µM with A549 and 49.5 µM with HT-29. Further, the “Ratio IC50” value in the assay on MCF7 [3] was determined as 4.
For `COc1ccc(-c2nnc(C(NCc3ccc(F)cc3)c3ccc[nH]3)o2)cc1` (stereo not drawn), the IC50 came out at 28.9 µM in the assay on MCF7 [1], 14.7 µM in assay [2], 52.8 µM with A549 and 39.4 µM in the assay with HT-29.
The like results for `Clc1cccc(-c2nnc(C(NCc3ccc(Cl)c(Cl)c3)c3ccc[nH]3)o2)c1` (stereo not drawn) were, in that order, 19 µM, 25.1 µM, 13.3 µM and 18 µM.
The like results for `Clc1ccc(CNC(c2ccc[nH]2)c2nnc(-c3ccc(Br)cc3)o2)cc1Cl` (stereo not drawn) were, in that order, 31 µM, 45.3 µM, 17.3 µM and 20 µM.
For `COc1cccc2c1C(=O)c1c(O)c3c(c(O)c1C2=O)C[C@@](O)(C(=O)CO)C[C@@H]3O[C@H]1C[C@H](N)[C@H](O)[C@H](C)O1` [DOXORUBICIN], in that order: 16.9 µM, 15.4 µM, 13.6 µM and 16 µM.
